Assay results as given in paper PMC3715055 (Science translational medicine, 2012).

Tests used:
SERCA pump [1] = target: T1, SERCA pump (Oryctolagus cuniculus, UniProt P04191); test: Intrinsic fluorescence binding competition on SERCA; settings: intrinsic fluorescent studies
[2] = Biodistribution in MCF-7 tumor-bearing mice; assay type: in vivo, mouse
TSU cells = test: Intracellular free calcium in fura-2-loaded TSU cells; assay type: cell-based, human; settings: PSMA-nonproducing TSU cells
[3] = test system: TSU human bladder cancer cells; test: Clonal survival assay, PSMA-negative TSU cells, 72-hour exposure; assay type: cell-based; settings: human cancer cell lines (Fig. 3A: TSU)
Method in brief: (§1)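 Clonal survival assays used PSMA-negative TSU bladder and PSMA-positive LNCaP prostate cancer cells exposed to test compounds for 72 hours. IC50 was the concentration inhibiting proliferation by 50%. Assays were run in triplicate and reported as mean ± SE.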

[4] = Biodistribution in CWR22R-H-bearing castrated mice; assay type: in vivo, mouse
Method in brief: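 Castrated mice carried CWR22R-H tumours started s.c. from 10 mg minced tumour in Matrigel. Five mice received one 56 mg/kg dose of test compound. Tumour, liver, kidney, skeletal muscle and brain were harvested 5 days later. Test compound and its PSMA cleavage products were measured in tissue by LC-MS. Tumour levels were compared with other tissues by Student's t test.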

[5] = test system: LNCaP human prostate cancer cells; test: Clonal survival assay, PSMA-positive LNCaP cells, 72-hour exposure; assay type: cell-based; settings: human cancer cell lines (Fig. 3A: LNCaP)
Method in brief: as §1

SERCA pump [6] = target: T1, SERCA pump; test: SERCA pump assay with skeletal muscle microsomes; assay type: biochemical, rabbit; settings: broken cell microsomal studies
[7] = BALB/c mice; cited from earlier work
[8] = test system: PC-3 human prostate cancer cells; test: Clonal survival of PC-3 cells after repeated exposure; assay type: cell-based; settings: 11 cycles of repeat exposure and clonal expansion, 500 nM
[9] = test system: LNCaP human prostate cancer xenografts; test: LNCaP xenograft efficacy in intact mice; assay type: in vivo, mouse; settings: for treated-to-control tumor volume (T/C) ratio: maximally tolerated dose × 3
Method in brief: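 Six-week-old male nude mice were inoculated in the flank with 2 × 10^6 LNCaP cells in Matrigel. Test compound was given i.v. at 56 mg/kg on days 0, 1 and 2. The docetaxel comparator was dosed on days 0, 2 and 5. Tumour volume was followed for 30 days against untreated mice by Student's t test. T/C was the treated-to-control tumour volume ratio.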

[10] = Dose-finding / maximum tolerated dose in mice; assay type: in vivo, mouse; settings: for maximally tolerated dose: × 3 doses
GLP toxicology in rat = assay type: in vivo
[11] = Stability to hydrolysis in human plasma; assay type: in vitro ADME
LNCaP cells = test: Growth inhibition of LNCaP cells with or without PSMA inhibitor PMPA; assay type: cell-based, human; settings: 48-hour exposure, PMPA 10 μM
[12] = test system: MDA-PCa2b human prostate cancer xenografts; test: MDA-PCa2b xenograft efficacy in intact mice; assay type: in vivo, mouse
Method in brief: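 Six-week-old male nude mice carried flank MDA-PCa2b tumours from 2 × 10^6 cells in Matrigel. Test compound was given i.v. at 56 mg/kg on 3 consecutive days. Tumour volume was followed for ≥30 days against untreated controls by Student's t test. Tumours harvested 4 days after the last dose had H&E staining and nuclear AR immunostaining with rabbit polyclonal anti-AR antibody.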

[13] = Body weight of xenograft-bearing mice; assay type: in vivo, mouse; settings: 56 mg/kg × 3, by 5 to 7 days after therapy, baseline by days 14 to 21
[14] = Phase 1 clinical trial pharmacokinetics; assay type: in vivo, human
Method in brief: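 Eighteen advanced cancer patients in a phase 1 dose-escalation trial received a 1-hour i.v. infusion at 1.2 to 40 mg/m2. Serum concentrations were followed over 24 hours. Analysis was noncompartmental. AUC0–∞ used the linear trapezoidal method and t1/2 the log-linear terminal slope. Dose proportionality was assessed from AUC across doses.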

[15] = test system: CWR22R-H human prostate cancer xenografts; test: CWR22R-H xenograft efficacy in castrated mice; assay type: in vivo, mouse; settings: single 3-day course, 56 mg/kg × 3, out to ≥30 days
Method in brief: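 Castrated mice had CWR22R-H xenografts from s.c. minced tumour (10 mg) in Matrigel. Three consecutive daily i.v. doses of 56 mg/kg were given on days 0, 1 and 2. Tumour volume was followed for ≥30 days against untreated controls by Student's t test. Body weight was recorded.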

[16] = Pharmacokinetics in monkey toxicological studies; assay type: in vivo; settings: serum, intravenous
Method in brief: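 Male and female monkeys received a single 1-hour treatment at 1 to 10 mg/kg. Serum levels of test compound were followed over 24 hours. Analysis was noncompartmental. Terminal half-life came from the terminal slope of a log-linear concentration–time plot.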

Fc-PSMA = Fc-PSMA (Homo sapiens, UniProt Q04609); test: PSMA prodrug hydrolysis with Fc-PSMA; assay type: biochemical; settings: incubation with Fc-PSMA
Method in brief: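 Enzyme activity was confirmed beforehand by 3H-NAAG hydrolysis. Aliquots taken over time were analysed by HPLC with 0.1% TFA in water and acetonitrile, 40–100% B over 25 min. Products were identified by co-elution and confirmed by MS. Human plasma and other purified proteases at equimolar level were also tested.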

other purified proteases = test: Hydrolysis by other purified proteases; assay type: biochemical; settings: equimolar concentrations of other proteases
[17] = test system: TSU human bladder cancer xenografts; test: TSU xenograft efficacy; assay type: in vivo, mouse; settings: more intensive treatment schedule
[18] = Single-dose pharmacokinetics in BALB/c mice; assay type: in vivo, mouse; settings: single dose of 67 mg/kg
Method in brief: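 Wild-type BALB/c mice received a single i.v. dose of 67 mg/kg. Groups of three mice were sampled at time points over 24 hours. Plasma test compound and its 12ADTβAsp cleavage product were quantified by LC-MS/MS. Analysis was noncompartmental, with a semilog regression trend line.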

[19] = test system: MCF-7 human breast cancer xenografts; test: MCF-7 xenograft efficacy in female nude mice; assay type: in vivo, mouse; settings: for T/C ratio: day 21
Method in brief: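 Female nude mice with s.c. estrogen pellets carried flank tumours from 2 × 10^6 MCF-7 cells. Mice received one, two or three daily doses of 56 mg/kg test compound. Tumour volume and body weight were followed against untreated controls by Student's t test. Xenografts had histology 6 days after two doses. ER was stained with an ERα mAb. T/C was treated-to-control tumour volume.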

[20] = GLP toxicology in cynomolgus monkey; assay type: in vivo
Method in brief: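 Toxicology was done in cynomolgus monkeys of both sexes at 10 mg/kg, with vehicle-treated controls. Necropsy was on day 33 and examined lymph nodes, spleen and thymus histologically. Splenic/body weight and thymus/body weight ratios were compared with vehicle animals, three per sex.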

[21] = MCF-7, 5 days after single dose of G202 56 mg/kg

T1 sequence (P04191 whole entry): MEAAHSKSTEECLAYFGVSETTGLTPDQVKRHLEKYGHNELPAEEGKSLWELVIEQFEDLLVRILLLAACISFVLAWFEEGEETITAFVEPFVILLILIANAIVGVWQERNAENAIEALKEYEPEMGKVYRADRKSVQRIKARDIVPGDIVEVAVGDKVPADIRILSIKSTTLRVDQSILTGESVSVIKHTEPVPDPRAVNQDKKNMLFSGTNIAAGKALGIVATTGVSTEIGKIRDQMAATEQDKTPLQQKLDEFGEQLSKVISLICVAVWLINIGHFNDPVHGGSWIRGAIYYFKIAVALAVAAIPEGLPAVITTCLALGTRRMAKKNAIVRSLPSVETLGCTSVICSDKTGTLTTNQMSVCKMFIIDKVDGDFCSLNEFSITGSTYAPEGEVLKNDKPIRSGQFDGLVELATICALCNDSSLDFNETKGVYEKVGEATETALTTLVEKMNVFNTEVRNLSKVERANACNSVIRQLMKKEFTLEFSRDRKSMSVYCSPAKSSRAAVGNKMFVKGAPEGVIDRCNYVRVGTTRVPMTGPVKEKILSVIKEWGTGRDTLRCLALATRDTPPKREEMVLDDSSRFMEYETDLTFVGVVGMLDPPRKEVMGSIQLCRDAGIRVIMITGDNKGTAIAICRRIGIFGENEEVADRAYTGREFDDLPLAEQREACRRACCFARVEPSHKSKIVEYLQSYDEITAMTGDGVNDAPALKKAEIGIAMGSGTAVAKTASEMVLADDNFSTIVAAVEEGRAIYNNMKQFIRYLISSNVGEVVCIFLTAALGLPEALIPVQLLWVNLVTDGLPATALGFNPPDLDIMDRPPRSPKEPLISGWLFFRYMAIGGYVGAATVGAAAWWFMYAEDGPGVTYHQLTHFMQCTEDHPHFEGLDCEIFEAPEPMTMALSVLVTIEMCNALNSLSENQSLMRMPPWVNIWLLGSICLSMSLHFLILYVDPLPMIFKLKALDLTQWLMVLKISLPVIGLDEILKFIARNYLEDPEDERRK
Fc-PSMA, sequence (Q04609 44-750 limits assumed): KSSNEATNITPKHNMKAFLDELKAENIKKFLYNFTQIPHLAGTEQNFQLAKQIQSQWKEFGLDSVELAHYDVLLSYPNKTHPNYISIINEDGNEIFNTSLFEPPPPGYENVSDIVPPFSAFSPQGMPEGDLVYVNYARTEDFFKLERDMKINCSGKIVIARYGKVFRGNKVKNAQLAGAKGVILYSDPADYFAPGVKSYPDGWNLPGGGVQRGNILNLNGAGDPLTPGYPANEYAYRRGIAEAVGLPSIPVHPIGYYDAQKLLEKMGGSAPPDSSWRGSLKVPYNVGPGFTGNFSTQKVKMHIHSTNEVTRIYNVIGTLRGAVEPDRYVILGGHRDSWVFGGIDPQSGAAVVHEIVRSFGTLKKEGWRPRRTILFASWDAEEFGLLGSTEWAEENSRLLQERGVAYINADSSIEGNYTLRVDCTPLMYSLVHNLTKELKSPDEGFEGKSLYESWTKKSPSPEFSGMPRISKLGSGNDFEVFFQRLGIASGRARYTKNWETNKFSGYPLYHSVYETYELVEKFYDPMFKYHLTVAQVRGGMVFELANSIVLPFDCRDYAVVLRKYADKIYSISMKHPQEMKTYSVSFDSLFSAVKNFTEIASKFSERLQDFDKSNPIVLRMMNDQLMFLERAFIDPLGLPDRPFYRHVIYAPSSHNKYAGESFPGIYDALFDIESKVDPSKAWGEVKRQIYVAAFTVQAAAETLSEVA

Q: What does the source list for `C/C=C(/C)C(=O)O[C@H]1C(C)=C2[C@H]([C@@H]1OC(=O)CCCCCCC)[C@@](C)(OC(C)=O)C[C@H](OC(=O)CCCCCCCCCCCNC(=O)C[C@H](N)C(=O)O)[C@@]1(O)[C@H]2OC(=O)[C@@]1(C)O` [12ADTβAsp]?
A: binding competition with cyclopiazonic acid (CPA) (SERCA pump [1]): competitively affect the binding of each other; fold higher amount in tumors than in kidney [2, 21]: 3.5 fold; fold higher amount in tumors than in skeletal muscle [2, 21]: 1.6 fold; tumor concentration relative to that in CWR22R-H xenografts ([2]; MCF-7 versus CWR22R-H): 1/10; maximal elevation in intracellular Ca2+ (TSU cells; 200 nM): up to 400 nM; cytotoxic potency compared with TG [3]: comparable to those of TG; accumulation in tumor tissue ([4]; 5 days after single dose of G202 56 mg/kg, CWR22R-H tumor): micromolar levels; fold higher amount in tumor tissue compared to normal brain ([4]; CWR22R-H, after G202 56 mg/kg): 354 fold; fold higher amount in tumor tissue compared to normal kidney ([4]; CWR22R-H, after G202 56 mg/kg): 15 fold; cytotoxic potency compared with TG [5]: comparable to those of TG; potency at inhibiting the SERCA pump compared with TG (SERCA pump [6]): as potent at inhibiting the SERCA pump in broken cell microsomal studies as was TG

Q: Which “lethal dose for 100% of the test population (LD100)” value [7] does the source give for `C/C=C(/C)C(=O)O[C@H]1C(C)=C2[C@H]([C@@H]1OC(=O)CCCCCCC)[C@@](C)(OC(C)=O)C[C@H](OC(=O)CCC)[C@@]1(O)[C@H]2OC(=O)[C@@]1(C)O` [TG, thapsigargin] here?
A: 0.2 mg/kg

Q: And the “clonal survival after repeated exposure” value [8]?
A: no change in clonal survival

Q: For `CC(=O)O[C@@]12CO[C@@H]1C[C@H](O)[C@@]1(C)C(=O)[C@H](O)C3=C(C)[C@@H](OC(=O)[C@H](O)[C@@H](NC(=O)OC(C)(C)C)c4ccccc4)C[C@@](O)([C@@H](OC(=O)c4ccccc4)[C@H]21)C3(C)C` [docetaxel, reference compound], which “treated-to-control tumor volume (T/C) ratio” value [9] is on record?
A: 0.63

Q: What about the maximally tolerated dose [10] of the same molecule?
A: 0.39 µmol

Q: Which results are given for `C/C=C(/C)C(=O)O[C@H]1C(C)=C2[C@H]([C@@H]1OC(=O)CCCCCCC)[C@@](C)(OC(C)=O)C[C@H](OC(=O)CCCCCCCCCCCNC(=O)C[C@H](N)C(=O)N[C@@H](CCC(=O)N[C@@H](CCC(=O)N[C@@H](CCC(=O)N[C@@H](CCC(=O)O)C(=O)O)C(=O)O)C(=O)O)C(=O)O)[C@@]1(O)[C@H]2OC(=O)[C@@]1(C)O` [G202, 12ADTβAsp-GluγGluγGluγGlu]?
A: brain pathology (GLP toxicology in rat; rat pathological studies): lack of toxicity to the brain; renal toxicity (GLP toxicology in rat; rat toxicological studies): transient reversible renal toxicity; bone marrow toxicity (GLP toxicology in rat; rat toxicology studies): no bone marrow toxicity; stability to hydrolysis in human plasma [11]: completely stable to hydrolysis in human plasma; growth inhibition of LNCaP cells on addition of PMPA (LNCaP cells): could be blocked; androgen receptor (AR) expression in tumors ([12]; 4 days after 56 mg/kg × 3): marked down-regulation of AR expression; antitumor effect ([12]; single 3-day course, 56 mg/kg × 3, out to ≥30 days): Significant antitumor effects; maximum body weight loss [13]: about 15%; predicted increase of AUC for a doubling in dose ([14]; first six dose cohorts, 1.2 to 40 mg/m^2): 2.23 fold; terminal half-life in patients relative to monkey ([14]; human versus monkey): ~1.5 fold; half-life ([14]; human, serum, intravenous): 15.1 h; increase in intracellular calcium (TSU cells; 5 mM (25-fold higher concentration)): no appreciable increase in intracellular calcium; antitumor effect [15]: Significant antitumor effects; half-life [16]: 9.7 h; treated-to-control tumor volume (T/C) ratio [9]: 0.15; average regression of xenografts ([9]; single 3-day course, 56 mg/kg × 3, over a 30-day period): ~50%; hydrolysis by PSMA (Fc-PSMA): efficiently hydrolyzed by PSMA; amount detected in the brain ([4]; mouse biodistribution studies): low amounts; hydrolysis by other purified proteases (other purified proteases): not appreciably hydrolyzed; T/C ratio at 3 weeks after treatment [17]: 0.32; bone marrow toxicity ([10]; mouse toxicology studies): no bone marrow toxicity; MTD ([10]; mouse, in vivo, iv): 112 mg/kg; mortality of treated animals ([10]; up to three consecutive daily doses of 56 mg/kg (1 μmol/dose)): < 10%; maximally tolerated single intravenous dose ([10]; wild-type mice): 2 μmol/dose; TG molar equivalents deliverable systemically compared to TG alone ([10]; without significant host toxicity): > 150 fold; maximally tolerated dose [10]: 1.0 µmol; fraction of dose converted in the circulation to 12ADTβAsp [18]: Less than 1%; T/C ratio at 3 weeks after treatment ([19]; MCF-7): 0.05; effect on tumor growth ([19]; single dose 56 mg/kg on 1 day): tumor growth delay; T/C ratio ([19]; three consecutive doses of 56 mg/kg): 0.06 ± 0.005; T/C ratio ([19]; two consecutive doses of 56 mg/kg): 0.05 ± 0.006; effect on tumor growth ([19]; two daily doses of 56 mg/kg, out to 30 days, all treated animals): sustained tumor regression; estrogen receptor (ER) expression in tumors ([19]; two doses of 56 mg/kg, nadir 3 days after the last dose): down-regulation of the estrogen receptor; animals with lymphoid depletion of lymph nodes ([20]; 10 mg/kg): five of six; animals with lymphoid depletion of spleen ([20]; 10 mg/kg): five of six; increase of splenic ratio ([20]; female monkeys, 10 mg/kg): 25%; decrease of splenic/body weight ratio versus vehicle ([20]; male monkeys, 10 mg/kg): 44%; decrease of thymus/body weight ratio versus vehicle ([20]; male monkeys, 10 mg/kg): 67%; bone marrow toxicity ([20]; monkey toxicology studies): no bone marrow toxicity; brain pathology ([20]; six monkeys, three consecutive doses of 10 mg/kg): within normal limits
